Here are results for ten compounds from ChEMBL document CHEMBL3853360, “Combined Interactions with I1-, I2-Imidazoline Binding Sites and α2-Adrenoceptors To Manage Opioid Addiction” (ACS Med Chem Lett, 2016).

One assay deals with Nischarin (Rattus norvegicus, UniProt Q4G017). As to the kind of experiment: Displacement of [125I]-p-iodoclonidine from I1 receptor imidazoline binding site in Sprague-Dawley rat kidney cell membranes after 30 mins by liquid scintillation counting. An outline of the steps:
(§1)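 Radioligand competition binding with pKi determined by displacement. I1 sites: [125I]-p-iodoclonidine on rat kidney membranes. I2 sites: [3H]-2-BFI on rat brain membranes. α2-ARs: [3H]-RX821002 on rat brain membranes.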
A general note: In a radioligand displacement assay an active substance lowers the binding of a labelled ligand.

For assay [1], the target named is T1, Alpha-2B adrenergic receptor (Homo sapiens) (UniProt P18089).
T1 sequence (whole entry): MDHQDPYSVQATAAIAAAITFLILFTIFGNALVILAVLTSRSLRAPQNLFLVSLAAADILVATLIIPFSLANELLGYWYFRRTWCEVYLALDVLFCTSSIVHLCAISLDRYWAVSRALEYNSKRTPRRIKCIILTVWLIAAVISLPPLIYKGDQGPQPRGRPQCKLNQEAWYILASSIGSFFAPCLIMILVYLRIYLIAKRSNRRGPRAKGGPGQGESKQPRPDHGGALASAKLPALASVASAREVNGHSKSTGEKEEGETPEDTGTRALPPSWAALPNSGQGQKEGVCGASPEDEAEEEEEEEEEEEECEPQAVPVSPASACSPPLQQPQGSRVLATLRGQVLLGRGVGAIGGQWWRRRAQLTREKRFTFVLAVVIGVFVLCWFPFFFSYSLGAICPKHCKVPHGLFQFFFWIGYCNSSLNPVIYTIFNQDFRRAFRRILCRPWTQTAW
The assay can be described thus: Agonist activity at human alpha2b-AR expressed in CHO cells assessed as rate of acidification after 240 mins by cytosensor microphysiometric analysis relative to (-)-noradrenaline. It counts as cell-based. The method, boiled down: (§2)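 Functional assay in CHO cells stably expressing a single human α2-AR subtype (α2A, α2B or α2C), read on a Cytosensor microphysiometer. Outputs are pEC50, intrinsic activity and, for antagonism, pKb. Intrinsic activity is expressed as a fraction of the full agonist (−)-noradrenaline, set at 1. Values are mean ± SEM of 3–5 separate experiments.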

Assay [2] deals with T2, Alpha-2C adrenergic receptor (Homo sapiens, UniProt P18825).
T2 sequence (P18825 whole entry): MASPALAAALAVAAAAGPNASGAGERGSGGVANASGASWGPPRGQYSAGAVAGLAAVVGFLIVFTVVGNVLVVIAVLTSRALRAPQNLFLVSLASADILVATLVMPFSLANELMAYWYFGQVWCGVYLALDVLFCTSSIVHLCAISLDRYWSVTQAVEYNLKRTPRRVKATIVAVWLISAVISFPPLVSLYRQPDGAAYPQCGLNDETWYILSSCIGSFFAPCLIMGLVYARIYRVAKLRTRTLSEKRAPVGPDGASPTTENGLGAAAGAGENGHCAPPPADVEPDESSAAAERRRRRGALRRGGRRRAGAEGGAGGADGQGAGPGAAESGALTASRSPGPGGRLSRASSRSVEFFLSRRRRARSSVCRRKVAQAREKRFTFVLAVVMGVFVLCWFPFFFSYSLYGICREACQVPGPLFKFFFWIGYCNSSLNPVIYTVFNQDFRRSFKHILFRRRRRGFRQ
The assay can be described thus: Agonist activity at human alpha2c-AR expressed in CHO cells assessed as rate of acidification after 240 mins by cytosensor microphysiometric analysis. It is filed as cell-based. An outline of the steps: as §2

Assay [3] is described as follows: Displacement of [3H]-2-BFI from I2 receptor imidazoline binding site in Sprague-Dawley rat brain membranes after 30 mins by liquid scintillation counting. It counts as cell membranes, Membrane. The method, boiled down:
as §1

Assay [4] addresses T3, Alpha-2A adrenergic receptor (Homo sapiens) (UniProt P08913).
T3 sequence (whole entry): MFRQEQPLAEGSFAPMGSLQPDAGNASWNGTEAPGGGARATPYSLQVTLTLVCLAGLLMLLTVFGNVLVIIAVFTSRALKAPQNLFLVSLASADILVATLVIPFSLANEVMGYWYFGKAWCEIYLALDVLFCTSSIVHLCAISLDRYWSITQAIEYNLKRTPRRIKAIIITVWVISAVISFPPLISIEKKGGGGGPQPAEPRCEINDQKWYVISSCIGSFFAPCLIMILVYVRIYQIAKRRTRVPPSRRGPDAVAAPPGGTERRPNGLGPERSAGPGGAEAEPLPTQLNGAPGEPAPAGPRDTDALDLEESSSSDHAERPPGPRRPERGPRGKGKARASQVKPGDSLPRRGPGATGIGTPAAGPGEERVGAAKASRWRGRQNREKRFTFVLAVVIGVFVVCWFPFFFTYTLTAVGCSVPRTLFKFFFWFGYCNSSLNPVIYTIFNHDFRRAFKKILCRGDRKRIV
The assay can be described thus: Antagonist activity at human alpha2a-AR expressed in CHO cells assessed as inhibition of (-)-noradrenaline-induced acidification rate after 240 mins by cytosensor microphysiometric analysis. It is filed as cell-based. An outline of the steps: as §2

In assay [5] the target is T4, Alpha-2C adrenergic receptor (Homo sapiens) (UniProt P18825).
T4 sequence (whole entry): T2 sequence (P18825 whole entry)
As to the kind of experiment: Agonist activity at human alpha2c-AR expressed in CHO cells assessed as rate of acidification after 240 mins by cytosensor microphysiometric analysis relative to (-)-noradrenaline. It counts as cell-based. The method, boiled down: as §2

Assay [6] deals with T5, Adrenergic receptor alpha-2 (Rattus norvegicus, UniProt P22086+P19328+P22909).
T5 sequence (P22086 whole entry): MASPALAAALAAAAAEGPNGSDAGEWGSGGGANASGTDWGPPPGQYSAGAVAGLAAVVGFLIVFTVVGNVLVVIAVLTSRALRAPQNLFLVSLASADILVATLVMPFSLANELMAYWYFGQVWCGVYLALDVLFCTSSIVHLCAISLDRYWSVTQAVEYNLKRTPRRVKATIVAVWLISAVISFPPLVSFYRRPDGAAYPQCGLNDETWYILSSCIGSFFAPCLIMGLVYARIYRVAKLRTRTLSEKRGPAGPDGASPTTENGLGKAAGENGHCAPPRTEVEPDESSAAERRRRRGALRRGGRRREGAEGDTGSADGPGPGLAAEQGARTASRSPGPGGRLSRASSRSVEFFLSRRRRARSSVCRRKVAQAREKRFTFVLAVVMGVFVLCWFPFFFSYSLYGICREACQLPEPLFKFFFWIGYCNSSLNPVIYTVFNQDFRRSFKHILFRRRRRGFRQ
T5 sequence (P19328 whole entry): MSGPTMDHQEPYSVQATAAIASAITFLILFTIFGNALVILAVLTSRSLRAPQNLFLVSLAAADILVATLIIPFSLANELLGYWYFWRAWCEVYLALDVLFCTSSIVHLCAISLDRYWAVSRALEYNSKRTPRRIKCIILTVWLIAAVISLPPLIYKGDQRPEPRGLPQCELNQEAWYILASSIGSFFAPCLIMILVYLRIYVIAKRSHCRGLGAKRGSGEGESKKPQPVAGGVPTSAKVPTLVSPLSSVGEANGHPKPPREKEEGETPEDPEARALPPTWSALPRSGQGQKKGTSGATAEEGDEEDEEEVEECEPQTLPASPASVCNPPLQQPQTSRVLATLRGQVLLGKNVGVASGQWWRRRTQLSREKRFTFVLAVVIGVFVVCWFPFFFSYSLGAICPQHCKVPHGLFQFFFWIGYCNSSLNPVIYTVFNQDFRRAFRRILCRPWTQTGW
T5 sequence (P22909 whole entry): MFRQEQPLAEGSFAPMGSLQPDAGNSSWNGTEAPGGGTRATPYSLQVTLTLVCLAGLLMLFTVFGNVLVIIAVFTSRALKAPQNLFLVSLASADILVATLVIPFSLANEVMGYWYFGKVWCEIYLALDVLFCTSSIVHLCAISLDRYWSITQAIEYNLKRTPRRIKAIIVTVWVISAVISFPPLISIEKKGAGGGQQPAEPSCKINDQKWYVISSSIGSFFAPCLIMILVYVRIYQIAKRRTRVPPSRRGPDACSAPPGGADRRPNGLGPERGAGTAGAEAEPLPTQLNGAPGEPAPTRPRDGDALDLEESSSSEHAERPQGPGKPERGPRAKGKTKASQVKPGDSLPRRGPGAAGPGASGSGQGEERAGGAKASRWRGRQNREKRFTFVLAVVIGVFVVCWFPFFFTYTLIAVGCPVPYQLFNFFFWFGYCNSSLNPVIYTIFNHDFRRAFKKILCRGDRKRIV
As to the kind of experiment: Displacement of [3H]-RX 821002 from alpha2-AR in Sprague-Dawley rat brain membranes after 30 mins by liquid scintillation counting. It is filed as cell membranes, Membrane. The method, boiled down:
as §1

The target of assay [7] is T6, Alpha-2B adrenergic receptor (Homo sapiens, UniProt P18089).
T6 sequence (P18089 whole entry): T1 sequence (whole entry)
The assay can be described thus: Agonist activity at human alpha2b-AR expressed in CHO cells assessed as rate of acidification after 240 mins by cytosensor microphysiometric analysis. It is filed as cell-based. The method, boiled down: as §2

A further assay is filed under the species Homo sapiens. As to the kind of experiment: Selectivity ratio of agonist activity at I1 receptor imidazoline binding site (unknown origin) to agonist activity at alpha2-AR (unknown origin).
Assay [8] can be described thus: Displacement of [3H]idazoxan from I2 receptor imidazoline binding site in rabbit kidney membranes after 45 mins by […]. It is filed as cell membranes, Oryctolagus cuniculus, Membrane.
The target in assay [9] is T7, Alpha-2A adrenergic receptor (Homo sapiens, UniProt P08913).
T7 sequence (P08913 whole entry): T3 sequence (whole entry)
The assay can be described thus: Agonist activity at human alpha2a-AR expressed in CHO cells assessed as rate of acidification after 240 mins by cytosensor microphysiometric analysis. It counts as cell-based. The method, boiled down:
as §2

Bounds are passed on as bounds.

Nischarin, sequence (Q4G017 whole entry): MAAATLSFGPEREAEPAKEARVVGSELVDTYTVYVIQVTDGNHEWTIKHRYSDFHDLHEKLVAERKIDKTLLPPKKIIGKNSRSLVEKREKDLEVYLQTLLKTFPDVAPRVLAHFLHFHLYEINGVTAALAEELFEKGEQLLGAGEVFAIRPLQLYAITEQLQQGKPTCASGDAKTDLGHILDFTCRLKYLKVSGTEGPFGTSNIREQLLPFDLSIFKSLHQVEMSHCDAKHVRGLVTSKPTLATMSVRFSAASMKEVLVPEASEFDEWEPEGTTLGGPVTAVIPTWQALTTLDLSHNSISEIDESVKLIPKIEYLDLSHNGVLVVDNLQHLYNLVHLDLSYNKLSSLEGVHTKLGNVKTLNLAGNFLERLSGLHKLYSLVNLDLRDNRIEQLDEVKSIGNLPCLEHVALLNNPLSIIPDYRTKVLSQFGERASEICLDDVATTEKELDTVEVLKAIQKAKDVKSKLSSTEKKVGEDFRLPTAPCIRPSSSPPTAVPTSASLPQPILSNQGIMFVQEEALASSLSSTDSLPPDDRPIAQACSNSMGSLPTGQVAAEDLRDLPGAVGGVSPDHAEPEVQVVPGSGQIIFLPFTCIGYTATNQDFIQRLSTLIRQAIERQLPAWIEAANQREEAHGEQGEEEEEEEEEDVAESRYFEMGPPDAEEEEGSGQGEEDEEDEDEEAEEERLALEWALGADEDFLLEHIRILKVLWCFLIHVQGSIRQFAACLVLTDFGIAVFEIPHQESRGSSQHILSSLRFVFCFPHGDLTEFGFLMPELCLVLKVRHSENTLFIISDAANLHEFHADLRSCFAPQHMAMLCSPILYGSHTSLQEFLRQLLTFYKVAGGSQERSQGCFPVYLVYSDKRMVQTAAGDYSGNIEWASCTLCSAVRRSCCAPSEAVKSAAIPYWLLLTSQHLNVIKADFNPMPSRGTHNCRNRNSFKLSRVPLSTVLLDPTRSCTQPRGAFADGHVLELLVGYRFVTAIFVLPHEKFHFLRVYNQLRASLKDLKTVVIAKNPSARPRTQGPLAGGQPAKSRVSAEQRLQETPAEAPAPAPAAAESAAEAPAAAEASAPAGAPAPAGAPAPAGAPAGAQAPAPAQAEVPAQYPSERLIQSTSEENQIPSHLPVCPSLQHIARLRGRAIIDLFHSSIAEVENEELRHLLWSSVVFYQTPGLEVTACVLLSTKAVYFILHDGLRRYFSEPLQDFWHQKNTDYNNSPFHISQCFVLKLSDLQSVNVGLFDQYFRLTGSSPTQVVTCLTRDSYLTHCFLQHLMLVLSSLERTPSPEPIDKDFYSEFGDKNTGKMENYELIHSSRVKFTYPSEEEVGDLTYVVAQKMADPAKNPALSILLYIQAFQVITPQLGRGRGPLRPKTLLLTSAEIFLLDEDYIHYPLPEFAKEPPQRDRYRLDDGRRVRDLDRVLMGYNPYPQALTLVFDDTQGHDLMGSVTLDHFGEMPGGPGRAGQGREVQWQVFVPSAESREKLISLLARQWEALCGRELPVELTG

The term Ki denotes the equilibrium dissociation constant of an inhibitor or competing ligand from its target. In general, EC50 refers to the concentration at which the effect is half-maximal. The term pKi denotes the Ki on a negative log10 scale, so that one unit is a factor of ten. The term pKb denotes the negative decadic logarithm of the Kb, by convention in mol/L. For the compound `Clc1ccccc1NCC1=NCCN1`, the Ki at Nischarin is 7.59 nM. Moreover, the Intrinsic activity in [1] was found to be 0.45; in assay [5], 0.85. The EC50 is 224 nM in assay [2] and 776 nM in [7]. Further, the pKi in assay [3] was 7.9; in [6], 7.59. Besides, the pKb in assay [4] worked out at 7.12.
Take `C=CCc1ccccc1/C=C/C1=NCCN1`: the affinity on Nischarin corresponds to a Ki of 69.2 nM. In addition, the pKi in assay [3] is recorded as 8.3; in [6], under 6.
Regarding `CCCc1ccccc1NCC1=NCCN1`, the Ki at Nischarin was 8.32 nM. Also, the Intrinsic activity was 0.55 in [1] and 0.75 in assay [5]. The EC50 in assay [2] was 115 nM; in assay [7], 4570 nM. For the same compound, the pKi is 7.29 in assay [3] and 6.75 in [6]. Further, the negative logarithm of the Kb (pKb) in assay [4] was 6.71.
With `COc1nc(C)nc(Cl)c1NC1=NCCN1`, in the assay listed under Homo sapiens, the Selectivity ratio amounted to 40.
As for `c1ccc(NCC2=NCCN2)cc1` [PHENAMAZOLINE], in [8], the pKi worked out at 7.48.
Compound `Clc1ccccc1/C=C/C1=NCCN1` had a Ki on Nischarin of 24 nM. In addition, the pKi in assay [3] is listed as 8.79; in assay [6], under 6.
In the same order, the values of `C(=C\c1ccccc1-c1ccccc1)/C1=NCCN1` are 97.7 nM, 8.08 and under 6.
Take `Clc1cccc(Cl)c1NC1=NCCN1`: the Selectivity ratio in the assay filed under Homo sapiens was found to be 4.
`c1ccc(-c2ccccc2NCC2=NCCN2)cc1` showed a Ki on Nischarin of 1.41 nM. For the same compound, the Intrinsic activity in assay [1] stood at 0.5; in [5] it was 0.8. Also, the figures for the concentration giving a half-maximal response (EC50) in assay [2], in assay [9] and in assay [7] were 148 nM, 63.1 nM and 955 nM, respectively. In addition, the figures for the pKi in assay [3] and in assay [6] were 6.1 and 6.75, respectively.
The compound `C=CCc1ccccc1NCC1=NCCN1` gave a Ki at Nischarin of 3.98 nM. Moreover, the Intrinsic activity in assay [1] was 0.5; in assay [5], 0.8. Moreover, the figures for the EC50 in assay [2] and in assay [7] were 158 nM and 2510 nM, respectively. Moreover, the pKi in assay [3] was 7.85; in assay [6], 6.79. For the same compound, the pKb in assay [4] amounted to 6.77.
